Tests used:
[1] = molecular target: Cannabinoid receptor 2 (Homo sapiens, UniProt P34972); assay: Displacement of [3H]CP55940 from human CB2 receptor expressed in HEK293 cell membranes
Procedure, shortened: (§1)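 Competition binding against [3H]CP55940 in membranes from HEK cells overexpressing human CB1 or CB2. Ki values are derived from displacement, and the same membrane format is used for both receptors. Values are averages of three to six independent measurements.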

[2] = molecular target: Cannabinoid receptor 1 (Homo sapiens, UniProt P21554); assay: Displacement of [3H]CP55940 from human CB1 receptor expressed in HEK293 cell membranes; procedure, shortened: as §1
[3] = Half life in Sprague-Dawley rat plasma at 1 mg/kg, po by LC-MS/MS analysis; assay type: ADME, organism-based
[4] = Cmax in C57BL6 mouse plasma at 0.3 mg/kg, po measured at 1 hr post dose by LC-MS/MS analysis; assay type: ADME, organism-based; design: dose 0.3 mg/kg, route oral
Procedure, shortened: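 Female C57BL6 mice, 8 weeks old, received a single oral dose of 0.3 mg/kg in 1% NMP/0.3% Tween 80 in 0.5% Na-CMC. […] Maximum observed concentrations are reported; plasma clearance and half-life come from PK analysis.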

[5] = species: Homo sapiens; assay: Selectivity ratio of Ki for displacement of [3H]CP55940 from human CB2 receptor expressed in HEK293 cell membranes to Ki for displacement of [3H]CP55940 from human CB1 receptor expressed in HEK293 cell membranes
Procedure, shortened: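 Competitive displacement of [3H]CP55940 from membranes of HEK cells overexpressing human CB1 or human CB2. A Ki was determined at each receptor, and selectivity was expressed as Ki(CB2)/Ki(CB1). Ki values are means of three to six independent measurements.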

Cannabinoid receptor 1, sequence (P21554 whole entry): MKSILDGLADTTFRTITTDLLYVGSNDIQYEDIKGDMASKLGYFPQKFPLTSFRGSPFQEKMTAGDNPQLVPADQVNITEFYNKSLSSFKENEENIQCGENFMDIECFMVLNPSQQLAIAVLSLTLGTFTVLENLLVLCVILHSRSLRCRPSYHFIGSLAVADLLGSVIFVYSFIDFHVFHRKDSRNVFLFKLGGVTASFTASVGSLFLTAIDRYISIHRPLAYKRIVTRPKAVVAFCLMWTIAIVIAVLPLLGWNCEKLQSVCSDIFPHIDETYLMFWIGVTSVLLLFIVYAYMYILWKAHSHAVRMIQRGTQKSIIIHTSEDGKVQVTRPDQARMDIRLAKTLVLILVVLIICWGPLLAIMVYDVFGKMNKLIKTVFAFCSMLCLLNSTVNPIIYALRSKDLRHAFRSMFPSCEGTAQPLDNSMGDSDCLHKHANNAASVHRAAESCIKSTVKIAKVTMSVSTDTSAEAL
Cannabinoid receptor 2, sequence (P34972 whole entry): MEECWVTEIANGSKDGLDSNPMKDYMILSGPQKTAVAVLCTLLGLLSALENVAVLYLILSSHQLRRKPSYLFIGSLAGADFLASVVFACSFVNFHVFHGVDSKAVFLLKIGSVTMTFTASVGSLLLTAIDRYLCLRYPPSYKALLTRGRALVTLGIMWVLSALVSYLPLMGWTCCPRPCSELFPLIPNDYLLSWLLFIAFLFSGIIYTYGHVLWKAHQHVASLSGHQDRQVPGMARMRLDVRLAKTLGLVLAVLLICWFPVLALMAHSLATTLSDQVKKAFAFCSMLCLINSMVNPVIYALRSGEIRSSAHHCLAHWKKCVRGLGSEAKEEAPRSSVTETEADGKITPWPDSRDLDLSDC

Row | Compound | Ki [1] | Ki [2] | half-life [3] | Cmax [4] | Ratio Ki [5]
1 | O=C(NCC1CCC(F)(F)CC1)NC1CCN(c2ncnc3c2nc(-c2ccccc2Cl)n3-c2ccc(Cl)cc2)CC1 | > 10000 nM | 26 nM |  |  | 
2 | COCCN(C)C(=O)NC1CCN(c2ncnc3c2nc(-c2ccccc2Cl)n3-c2ccc(Cl)cc2)CC1 | 2300 nM |  |  |  | 
3 | O=C(NC1CCCCC1)NC1CCN(c2ncnc3c2nc(-c2ccccc2Cl)n3-c2ccc(Cl)cc2)CC1 | 4600 nM | 1.4 nM |  |  | 
4 | O=C(NCC1CCCCC1)NC1CCN(c2ncnc3c2nc(-c2ccccc2Cl)n3-c2ccc(C(F)(F)F)nc2)CC1 |  | 730 nM |  |  | 
5 | CC1(NC(=O)NC2CCCCC2)CCN(c2ncnc3c2nc(-c2ccccc2Cl)n3-c2ccc(Cl)cc2)CC1 | > 10000 nM | 13 nM |  |  | 
6 | CC1(NC(=O)Nc2ccc(F)cc2F)CCN(c2ncnc3c2nc(-c2ccccc2Cl)n3-c2ccc(Cl)cc2)CC1 | > 10000 nM | 6 nM |  |  | 
7 | O=C(NC1CCCC1)NC1CCN(c2ncnc3c2nc(-c2ccccc2Cl)n3-c2ccc(Cl)cc2)CC1 | > 10000 nM |  |  |  | 
8 | CC(C)CN(C)C(=O)NC1CCN(c2ncnc3c2nc(-c2ccccc2Cl)n3-c2ccc(Cl)cc2)CC1 | 600 nM |  |  |  | 
9 | O=C(Nc1ccc(F)cc1F)NC1CCN(c2ncnc3c2nc(-c2ccccc2Cl)n3-c2ccc(Cl)cc2)CC1 |  |  | 12 h | 1230 ng/mL | 
10 | CC1(NC(=O)Nc2ccccc2F)CCN(c2ncnc3c2nc(-c2ccccc2Cl)n3-c2ccc(Cl)cc2)CC1 | > 10000 nM | 4 nM |  |  | 
11 | CC1(NS(=O)(=O)NC2CCCCC2)CCN(c2ncnc3c2nc(-c2ccccc2Cl)n3-c2ccc(Cl)cc2)CC1 | 740 nM | 9 nM |  |  | 82
12 | CCCN(C)C(=O)NC1CCN(c2ncnc3c2nc(-c2ccccc2Cl)n3-c2ccc(Cl)cc2)CC1 | 630 nM |  |  |  | 
13 | O=C(NC1CCN(c2ncnc3c2nc(-c2ccccc2Cl)n3-c2ccc(Cl)cc2)CC1)N1CCCCC1 | 400 nM | 1.2 nM |  |  | 330
14 | CC1(NC(=O)NCc2ccccc2F)CCN(c2ncnc3c2nc(-c2ccccc2Cl)n3-c2ccc(Cl)cc2)CC1 | 1100 nM | 15 nM |  |  | 73
15 | CC1(NC(=O)Nc2ccc(OC(F)F)nc2)CCN(c2ncnc3c2nc(-c2ccccc2Cl)n3-c2ccc(Cl)cc2)CC1 | > 10000 nM | 81 nM |  |  | 
16 | CC1(NC(=O)NC2CCN(c3ncnc4c3nc(-c3ccccc3Cl)n4-c3ccc(Cl)cc3)CC2)CCC(F)(F)CC1 | 7500 nM | 5 nM |  |  | 
17 | O=C(NCC1CCCC1)NC1CCN(c2ncnc3c2nc(-c2ccccc2Cl)n3-c2ccc(Cl)cc2)CC1 | 3200 nM |  |  |  | 
18 | O=C(NC1CCN(c2ncnc3c2nc(-c2ccccc2Cl)n3-c2ccc(Cl)cc2)CC1)NC1(C(F)(F)F)CCCC1 | > 10000 nM | 6.3 nM |  |  | 
19 | CC1(NC(=O)NC2CCC(F)(F)CC2)CCN(c2ncnc3c2nc(-c2ccccc2Cl)n3-c2ccc(Cl)cc2)CC1 | > 10000 nM | 17 nM |  |  | 
20 | O=C(NCc1ccccc1F)NC1CCN(c2ncnc3c2nc(-c2ccccc2Cl)n3-c2ccc(Cl)cc2)CC1 | 220 nM |  |  |  | 
21 | O=C(NCC1CCCCC1)NC1CCN(c2ncnc3c2nc(-c2ccccc2Cl)n3-c2ccc(Cl)cc2)CC1 | 7600 nM | 0.9 nM |  |  | 
22 | CCCN(CC(F)(F)F)C(=O)NC1CCN(c2ncnc3c2nc(-c2ccccc2Cl)n3-c2ccc(Cl)cc2)CC1 | 2800 nM | 1.1 nM |  |  | 2500
